Experimental findings from ChEMBL document CHEMBL1221201, “Extension of Drosophila melanogaster life span with a GPCR peptide inhibitor” (Nat Chem Biol, 2007) are described below.

Calls of active or inactive are those of the source. No cut-off for these calls is given here. Some results are limits rather than exact numbers.

For orientation: IC50 means the point on the concentration scale where inhibition reaches its midpoint. Broadly, the Kd is the concentration at which binding is half-saturated.

Test [1] concerns the target T1, G-protein coupled receptor Mth (Drosophila melanogaster, UniProt O97148).
T1 sequence (O97148 whole entry): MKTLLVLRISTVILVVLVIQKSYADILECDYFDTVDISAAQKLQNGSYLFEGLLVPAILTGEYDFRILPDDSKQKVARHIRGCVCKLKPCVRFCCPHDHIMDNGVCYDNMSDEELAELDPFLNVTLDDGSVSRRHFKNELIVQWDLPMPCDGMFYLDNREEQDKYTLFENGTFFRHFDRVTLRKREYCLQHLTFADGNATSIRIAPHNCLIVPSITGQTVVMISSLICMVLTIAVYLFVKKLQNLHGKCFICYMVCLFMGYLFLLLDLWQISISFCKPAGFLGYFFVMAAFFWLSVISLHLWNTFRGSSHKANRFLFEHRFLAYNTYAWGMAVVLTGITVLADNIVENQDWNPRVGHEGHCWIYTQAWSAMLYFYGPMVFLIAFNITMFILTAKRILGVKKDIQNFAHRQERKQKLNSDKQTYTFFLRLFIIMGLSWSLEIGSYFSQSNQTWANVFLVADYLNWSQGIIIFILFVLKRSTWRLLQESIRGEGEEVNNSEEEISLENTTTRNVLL
As to the kind of experiment: Inhibition of Drosophila melanogaster Mth […] transfected into human HEK cells assessed as inhibition of N-Stunted-induced Mth signaling. The format is cell-based, HEK293. The procedure, abridged: (§1)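 HEK 293 cells stably expressing Mth-B were plated on Matrigel and loaded with 4 μM Fluo-4 (45 min at room temperature, then 15 min at 37 °C) in HEPES pH 7.5 HBSS buffer with BSA and 2.5 mM probenecid. After baseline readings, antagonist was added, followed by agonist peptide. Calcium fluorescence (ex 494/em 520 nm) was read for ~5 min. Values were background-subtracted and fitted to sigmoidal curves.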

Test [2] concerns the target T1, G-protein coupled receptor Mth. As to the kind of experiment: Binding affinity to Drosophila melanogaster Mth ectodomain. The procedure, abridged: (§2)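 Mth ectodomain (His6-tagged, C-terminal biotinylation tag, expressed in baculovirus-infected High 5 cells, biotinylated with BirA) immobilized at ~500 RU. Peptide was injected at the indicated concentrations, 45 μl per injection. Sensorgrams were double-referenced against a negative control flow cell and averaged buffer blanks. Kinetic parameters came from a global fit to a 1:1 bimolecular interaction model.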

Test [3] has as its target T2, G-protein coupled receptor Mth (Drosophila melanogaster) (UniProt O97148).
T2 sequence (whole entry): T1 sequence (O97148 whole entry)
As to the kind of experiment: Inhibition of Drosophila melanogaster Mth […] transfected into human HEK cells assessed as inhibition of N-Stunted-induced Mth signaling up to 10 uM. The format is cell-based. The conditions noted are these: HEK293. In outline: as §1

Test [4] addresses T2, G-protein coupled receptor Mth (Drosophila melanogaster). Description: Binding affinity to Drosophila melanogaster Mth ectodomain transfected in CHO cells up to 5 uM by SPR. Background: Surface plasmon resonance follows binding to a sensor surface in real time, without labels.
Test [5] relates to Drosophila melanogaster. Description: Displacement of radiolabeled full-length R8-01 mRNA from Drosophila melanogaster Mth ectodomain at 10 uM. In outline: (§3)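 35S-methionine-labelled RNA-peptide fusions were RNase-treated and bound to Mth ectodomain immobilized on NeutrAvidin-agarose (~1 mg Mth per ml matrix). For competition, unlabelled peptide at various concentrations was included in the binding buffer during the initial binding step.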

Test [6] has as its system Drosophila melanogaster. As to the kind of experiment: Displacement of radiolabeled full-length R8-01 mRNA from Drosophila melanogaster Mth ectodomain up to 150 uM. In outline:
as §3

The subject of test [7] is Drosophila melanogaster. As to the kind of experiment: Displacement of radiolabeled 30-mer synthetic peptide mRNA from Drosophila melanogaster Mth ectodomain at 30 uM. In outline:
as §3

Test [8] concerns Drosophila melanogaster. As to the kind of experiment: Increase in life span of Drosophila melanogaster GAL-4/UAS--[…] transgene insertion line 11.1 at 29 degC. The format is functional.
For test [9], the system named is Drosophila melanogaster. Description: Increase in maximal life span of Drosophila melanogaster GAL-4/UAS--[…] transgene insertion line 41.6 at 25 degC. The format is functional. In outline:
(§4)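 da-GAL4-driven UAS–R8-12 insertion line 41.6 male adults were maintained at 25 °C and followed by survival curves. Mean and maximal adult lifespans are the average of two independent trials, with about 90 to 120 flies per curve.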

The nature of test [10]: Binding affinity to G-protein coupled receptor MthW12S mutant of Drosophila melanogaster 300 nM by fluorescence microscopy. The procedure, abridged: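 Intrinsic Trp fluorescence with excitation at 295 nm. 300 nM peptide was titrated with Trp-less Mth W120S ectodomain, emission read at 345 nm, in 10 mM KH2PO4 pH 7.2, 150 mM NaCl. Complexes were mixed for 5 min in a stirred cell before reading. KD came from the titration.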

Test [11] deals with Drosophila melanogaster. As to the kind of experiment: Increase in mean life span of Drosophila melanogaster GAL4/UAS--[…] transgene insertion line 41.6 at 29 degC. The format is functional.
The subject of test [12] is Drosophila melanogaster. As to the kind of experiment: Increase in maximal life span of Drosophila melanogaster GAL4/UAS--[…] transgene insertion line 41.6 at 29 degC. The format is functional.
Test [13] concerns Drosophila melanogaster. As to the kind of experiment: Increase in life span of Drosophila melanogaster GAL-4/UAS--[…] transgene insertion line 41.2 at 29 degC. The format is functional.
Test [14] concerns the target T2, G-protein coupled receptor Mth (Drosophila melanogaster). Description: Binding affinity to Drosophila melanogaster full-length Mth-GFP transfected into CHO cells at 150 nM by fluorescence microscopy.
In test [15] the test system is Drosophila melanogaster. As to the kind of experiment: Increase in mean life span of Drosophila melanogaster GAL-4/UAS--[…] transgene insertion line 41.6 at 25 degC. The format is functional. The procedure, abridged:
as §4

The target in test [16] is T2, G-protein coupled receptor Mth (Drosophila melanogaster). Description: Binding affinity to Drosophila melanogaster Mth ectodomain at 1500 nM measured by SPR. The procedure, abridged:
as §2

For test [17] the target is unchanged. As to the kind of experiment: Binding affinity to Drosophila melanogaster Mth ectodomain at 100 nM measured by SPR. In outline: as §2
Test [18] relates to Drosophila melanogaster. Description: Displacement of radiolabeled full-length R8-04 mRNA from Drosophila melanogaster Mth ectodomain at 10 uM. The procedure, abridged: as §3
In test [19] the target is T2, G-protein coupled receptor Mth (Drosophila melanogaster). As to the kind of experiment: Binding affinity to Drosophila melanogaster Mth ectodomain at 300 nM measured by SPR. In outline:
as §2

Test [20] shares this target. Description: Binding affinity to Drosophila melanogaster Mth ectodomain at 900 nM measured by SPR. In outline:
as §2

For `CC[C@H](C)[C@H](NC(=O)[C@H](C)NC(=O)[C@H](CCCNC(=N)N)NC(=O)[C@H](CCC(N)=O)NC(=O)[C@@H](NC(=O)[C@H](Cc1c[nH]c2ccccc12)NC(=O)[C@@H](NC(=O)[C@H](C)NC(=O)[C@H](CCCNC(=N)N)NC(=O)[C@@H]1CCCN1C(=O)[C@H](C)N)C(C)C)[C@@H](C)CC)C(=O)N[C@@H](CCC(N)=O)C(=O)N[C@@H](C)C(=O)N[C@@H](CCSC)C(=O)N[C@@H](Cc1ccccc1)C(=O)N[C@@H](CCCNC(=N)N)C(=O)N[C@@H](CC(C)C)C(=O)N[C@@H](C)C(=O)N[C@@H](CO)C(=O)N[C@@H](CCCNC(=N)N)C(=O)N[C@@H](CCC(N)=O)C(=O)N[C@@H](CCC(=O)O)C(=O)N[C@@H](CO)C(=O)N[C@@H](CCCCN)C(=O)N[C@@H](C)C(=O)N[C@@H](Cc1ccccc1)C(=O)N[C@@H](CC(N)=O)C(=O)O`, the IC50 in test [1] was 115 nM. For the same molecule, the dissociation constant Kd in test [2] is 18 nM.

For `CC[C@H](C)[C@H](NC(=O)[C@H](C)NC(=O)[C@H](CCCNC(=N)N)NC(=O)[C@H](CCC(N)=O)NC(=O)[C@@H](NC(=O)[C@H](Cc1c[nH]c2ccccc12)NC(=O)[C@@H](NC(=O)[C@H](C)NC(=O)[C@H](CCCNC(=N)N)NC(=O)[C@@H]1CCCN1C(=O)[C@@H](C)N)C(C)C)[C@@H](C)CC)C(=O)N[C@@H](CCC(N)=O)C(=O)N[C@@H](C)C(=O)N[C@@H](CCSC)C(=O)N[C@@H](Cc1ccccc1)C(=O)N[C@@H](CCCNC(=N)N)C(=O)N[C@@H](CC(C)C)C(=O)N[C@@H](C)C(=O)N[C@@H](CO)C(=O)N[C@@H](CCCNC(=N)N)C(=O)N[C@@H](CCC(N)=O)C(=O)N[C@@H](CCC(=O)O)C(=O)N[C@@H](CO)C(=O)N[C@@H](CCCCN)C(=O)N[C@@H](C)C(=O)N[C@@H](Cc1ccccc1)C(=O)N[C@@H](CC(N)=O)C(=O)O`, the inhibition entry in [3] is “inactive”.

Regarding H-GDDMYRIREFLANYRPIWVMRSNLAQL-OH, the equilibrium dissociation constant (Kd) in test [2] is less than 30 nM.

Turning to H-MAPRAVAIQRAIQAMFRLAGY-OH, the result in test [4] was inactive.

Consider H-MAPRAVWIQAAIQAMFRLA-OH, for which the outcome in [4] was inactive.

H-NVSWGSFPSSWLQRYYLAKRREADVTL-OH: the Activity in the test on Drosophila melanogaster [5] amounted to 96%; in the test with Drosophila melanogaster [7], 79%. Further, in the test with Drosophila melanogaster [6], the outcome was inactive. Moreover, in [2], the dissociation constant Kd was 31 nM.

As for H-RLVWIVRSRHFGPRLRMALLGSDRKMW-OH, in test [1], the IC50 came to 45 nM. Moreover, the Activity in the test with Drosophila melanogaster [8] was 40%; in the test on Drosophila melanogaster [9], 36%; in the test on Drosophila melanogaster [11], 38%; in the test on Drosophila melanogaster [12] it was 26%; in the test on Drosophila melanogaster [13] it was 31%; in the test on Drosophila melanogaster [15] it was 49%. For the same molecule, the Kd in [10] was found to be 15 nM; in [2], 18 nM. Besides, the result in test [14] was Active. For the same molecule, the inhibition result in test [3] was “inactive”.

H-RYVWYLRTKHRRSLRLRSACARGSSA-OH: in test [2], the Kd is less than 30 nM.

As to H-VRIGYTSKPGGMNPGNSYTMSIIRMLI-OH, the result in test [16], in [17], in test [19] and in test [20] was Active. The molecule further came in with a Kd in test [2] of 326 nM. For the same molecule, in the test on Drosophila melanogaster [18], the Activity worked out at 94%.
